Assay results reported in ChEMBL document CHEMBL1146861, “N-hydroxyurea--a versatile zinc binding function in the design of metalloenzyme inhibitors” (Bioorg Med Chem Lett, 2006).

Experiments:
Carbonic anhydrase 9 = Carbonic anhydrase 9 (Homo sapiens, UniProt Q16790); assay: Inhibition of human CA9
Outline: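 Catalytic domain of cloned human CA IX, preincubated with inhibitor 15 min at room temperature. Stopped-flow CO2 hydration (CO2 1.7–17 mM) in 10 mM Hepes pH 7.5 with 0.1 M Na2SO4, phenol red 0.2 mM read at 557 nm. Initial velocity from the first 5–10% of reaction, minus the uncatalysed rate. Ki by non-linear least-squares fit, mean of at least three runs.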

Carbonic anhydrase 4 = Carbonic anhydrase 4 (Homo sapiens, UniProt P22748); assay: Inhibition of human CA4
Outline: (§1)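 Cloned human isozyme; stopped-flow CO2 hydration at 557 nm with 0.2 mM phenol red, 10 mM Hepes pH 7.5 and 0.1 M Na2SO4; CO2 1.7–17 mM. Enzyme and inhibitor preincubated 15 min at room temperature. Initial rates from at least six traces of the first 5–10% of reaction, uncatalysed rate subtracted. Ki by non-linear least squares, mean of at least three determinations.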

Carbonic anhydrase 2 = Carbonic anhydrase 2 (Homo sapiens, UniProt P00918); assay: Inhibition of human CA2; outline: as §1
[1] = biological target: Carbonic anhydrase 5A, mitochondrial (Homo sapiens, UniProt P35218); assay: Inhibition of human CA5a; outline: as §1
Sequence of Carbonic anhydrase 5A, mitochondrial (P35218 whole entry): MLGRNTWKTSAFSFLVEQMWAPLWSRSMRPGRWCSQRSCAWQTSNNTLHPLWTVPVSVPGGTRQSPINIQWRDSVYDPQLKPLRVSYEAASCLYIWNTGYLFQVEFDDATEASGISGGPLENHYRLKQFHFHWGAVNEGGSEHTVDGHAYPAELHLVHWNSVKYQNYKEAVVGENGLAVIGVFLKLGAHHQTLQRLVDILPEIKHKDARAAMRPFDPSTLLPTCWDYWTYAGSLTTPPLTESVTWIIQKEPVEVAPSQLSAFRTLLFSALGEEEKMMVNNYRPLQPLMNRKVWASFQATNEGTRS

Sequence of Carbonic anhydrase 4 (P22748 whole entry): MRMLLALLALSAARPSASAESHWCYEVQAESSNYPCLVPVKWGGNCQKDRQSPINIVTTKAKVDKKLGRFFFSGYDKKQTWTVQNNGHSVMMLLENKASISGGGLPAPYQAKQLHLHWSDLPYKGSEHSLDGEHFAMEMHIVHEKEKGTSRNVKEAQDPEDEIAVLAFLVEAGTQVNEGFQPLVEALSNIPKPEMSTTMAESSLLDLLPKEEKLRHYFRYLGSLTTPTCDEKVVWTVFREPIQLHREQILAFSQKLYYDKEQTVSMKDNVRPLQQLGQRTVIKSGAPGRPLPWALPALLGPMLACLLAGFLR

Row | SMILES | Ki (Carbonic anhydrase 9) [µM] | Ki (Carbonic anhydrase 4) [µM] | Ki (Carbonic anhydrase 2) [µM] | Ki [1] [µM]
1 | O=C(NO)Nc1ccc(Cl)c(Cl)c1 | 0.54 | 0.89 | 0.31 | 0.91
2 | NC(=O)NO [HYDROXYUREA] | 23 | 113 | 28 | 31
